In brackets after ≈: the same amount, converted by molar mass. One block for each molecule: values may come before it. Activity calls are given as the source filed them. No cut-off for these calls is given here.
Columns and labels:
Metallo beta-lactamase = Metallo beta-lactamase (Pseudomonas aeruginosa, UniProt Q6TUJ4); test: Inhibition of carbapenems-resistant Pseudomonas aeruginosa MSC15369 metallo-beta-lactamase IMP1 expressed in Escherichia coli DH5[alpha] using nitrocefin as substrate after 20 mins by spectrophotometry
Sequence of Metallo beta-lactamase (Q6TUJ4 whole entry): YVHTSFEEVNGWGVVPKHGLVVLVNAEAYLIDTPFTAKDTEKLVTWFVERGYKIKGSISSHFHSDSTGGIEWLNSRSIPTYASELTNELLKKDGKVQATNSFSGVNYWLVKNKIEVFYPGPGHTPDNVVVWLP
Procedure, shortened: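 IMP-1 was expressed in E. coli DH5 with 0.5 mM IPTG induction for 3 h at room temperature, and the soluble enzyme was purified from cell extracts on Ni-NTA. Inhibitors were incubated with 1.0 nM IMP-1 for 20 min at room temperature, and IC50 values were determined.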

Pseudomonas aeruginosa [1] = test: Antibacterial activity against Pseudomonas aeruginosa PAO1 pMS363 at 50 ug/ml by microbroth dilution method in presence of biapenem; format: functional, organism-based
Pseudomonas aeruginosa [2] = test: Antibacterial activity against mexAB-deleted Pseudomonas aeruginosa KG5002/pMS363 at 50 ug/ml by microbroth dilution method in presence of biapenem; format: functional, organism-based
Pseudomonas aeruginosa [3] = test: Antibacterial activity against Pseudomonas aeruginosa clinical isolates producing IMP-1 by microbroth dilution method in presence of biapenem; format: functional, organism-based
Procedure, shortened: (§1)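 Minimum inhibitory concentrations were determined by broth microdilution following CLSI guidance, with Mueller–Hinton II broth as the test medium.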

Pseudomonas aeruginosa [4] = test: Antibacterial activity against Pseudomonas aeruginosa clinical isolates producing IMP-1 by microbroth dilution method in presence of meropenem; format: functional, organism-based; procedure, shortened: as §1
Pseudomonas aeruginosa [5] = test: Antibacterial activity against Pseudomonas aeruginosa clinical isolates producing IMP-1 by microbroth dilution method in presence of ceftazidime; format: functional, organism-based; procedure, shortened: as §1
Pseudomonas aeruginosa [6] = test: Antibacterial activity against mexAB-deleted Pseudomonas aeruginosa KG5002/pMS363 by microbroth dilution method; format: functional
Procedure, shortened: (§2)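 MIC determined by broth microdilution following CLSI guidance, with Mueller–Hinton II broth as the test medium.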

Pseudomonas aeruginosa [7] = test: Antibacterial activity against Pseudomonas aeruginosa PAO1 pMS363 by microbroth dilution method; format: functional; procedure, shortened: as §2

Compound: Nc1cccc(C(=O)O)c1C(=O)O
IC50 (Metallo beta-lactamase): 300 µM

Compound: O=C(O)CCCCOc1cccc(C(=O)O)c1C(=O)O
Activity (Pseudomonas aeruginosa [1]): Active | IC50 (Metallo beta-lactamase): 18.8 µM

Compound: COc1cccc(C(=O)O)c1C(=O)O
IC50 (Metallo beta-lactamase): 142 µM

Compound: O=C(O)c1cccc(N2CCC(O)(c3ccccc3)CC2)c1C(=O)O
Activity (Pseudomonas aeruginosa [1]): Active | Activity (Pseudomonas aeruginosa [2]): Active | IC50 (Metallo beta-lactamase): 2.3 µM

Compound: CCCCNc1cccc(C(=O)O)c1C(=O)O
IC50 (Metallo beta-lactamase): 13.1 µM

Compound: O=C(O)c1cccc(N2CCC(CO)CC2)c1C(=O)O
Activity (Pseudomonas aeruginosa [1]): Active | Activity (Pseudomonas aeruginosa [2]): Active | IC50 (Metallo beta-lactamase): 2.6 µM

Compound: O=C(O)c1cccc(OCCCC2CCCCC2)c1C(=O)O
Activity (Pseudomonas aeruginosa [1]): inactive | IC50 (Metallo beta-lactamase): 2 µM

Compound: O=C(O)c1cccc(N2CCCCC2)c1C(=O)O
Activity (Pseudomonas aeruginosa [1]): Active | Activity (Pseudomonas aeruginosa [2]): Active | IC50 (Metallo beta-lactamase): 10.8 µM

Compound: O=C(O)c1cccc(OCCCO)c1C(=O)O
Activity (Pseudomonas aeruginosa [1]): Active | Activity (Pseudomonas aeruginosa [2]): Active | IC50 (Metallo beta-lactamase): 21.4 µM

Compound: O=C(O)c1cccc(OCc2ccccc2)c1C(=O)O
IC50 (Metallo beta-lactamase): 7.4 µM

Compound: CN(C)c1cccc(C(=O)O)c1C(=O)O
Activity (Pseudomonas aeruginosa [1]): Active | Activity (Pseudomonas aeruginosa [2]): Active | IC50 (Metallo beta-lactamase): 94.5 µM

Compound: O=C(O)c1cccc(N2CCCC(O)C2)c1C(=O)O (stereo not given)
Activity (Pseudomonas aeruginosa [1]): Active | Activity (Pseudomonas aeruginosa [2]): Active | IC50 (Metallo beta-lactamase): 2.7 µM

Compound: O=C(O)c1cccc(N2CCCC(CO)C2)c1C(=O)O (stereo not given)
Activity (Pseudomonas aeruginosa [1]): Active | Activity (Pseudomonas aeruginosa [2]): Active | IC50 (Metallo beta-lactamase): 2.1 µM

Compound: O=C(O)c1cccc(-c2ccc(O)cc2)c1C(=O)O
IC50 (Metallo beta-lactamase): 1.55 µM

Compound: O=C(O)c1cccc(N2CCCC2)c1C(=O)O
Activity (Pseudomonas aeruginosa [1]): Active | Activity (Pseudomonas aeruginosa [2]): Active | IC50 (Metallo beta-lactamase): 2.8 µM

Compound: O=C(O)c1cccc(N2CCC(O)CC2)c1C(=O)O
Activity (Pseudomonas aeruginosa [3]): Dose-dependent effect | Activity (Pseudomonas aeruginosa [1]): Active | Activity (Pseudomonas aeruginosa [4]): Dose-dependent effect | Activity (Pseudomonas aeruginosa [5]): Dose-dependent effect | Activity (Pseudomonas aeruginosa [2]): Active | IC50 (Metallo beta-lactamase): 2.7 µM

Compound: O=C(O)c1cccc(OCCO)c1C(=O)O
Activity (Pseudomonas aeruginosa [1]): Active | Activity (Pseudomonas aeruginosa [2]): Active | IC50 (Metallo beta-lactamase): 47.8 µM

Compound: CCCCOc1cccc(C(=O)O)c1C(=O)O
IC50 (Metallo beta-lactamase): 5.1 µM

MIC (Pseudomonas aeruginosa [6]): 64 µg/mL (≈ 183 µM) | MIC (Pseudomonas aeruginosa [7]): 64 µg/mL (≈ 183 µM)
Compound: C[C@@H](O)[C@H]1C(=O)N2C(C(=O)[O-])=C(SC3Cn4cnc[n+]4C3)[C@H](C)[C@H]12 (stereo not given in full) [BIAPENEM]

Compound: O=C(O)c1cccc(N2CCC(CCO)CC2)c1C(=O)O
Activity (Pseudomonas aeruginosa [1]): Active | Activity (Pseudomonas aeruginosa [2]): Active | IC50 (Metallo beta-lactamase): 25.6 µM

Compound: O=C(O)c1cccc(OCCCc2ccccc2)c1C(=O)O
Activity (Pseudomonas aeruginosa [1]): inactive | Activity (Pseudomonas aeruginosa [2]): Active | IC50 (Metallo beta-lactamase): 1.7 µM

Compound: COC1CCN(c2cccc(C(=O)O)c2C(=O)O)CC1
Activity (Pseudomonas aeruginosa [1]): Active | Activity (Pseudomonas aeruginosa [2]): Active | IC50 (Metallo beta-lactamase): 3.7 µM

Compound: O=C(O)c1cccc(O)c1C(=O)O
IC50 (Metallo beta-lactamase): > 300 µM
